An excerpt weighted towards active compounds, which were near 2.3% of everything screened.
Mcl-1 Bim block: disrupts Bim peptide binding to human Mcl-1; Q07820; Bead-based flow cytometry, Bim peptide-Mcl-1 binding; inhibition, % at 10 µM; 0.1% of 190,000 active; AID 1009; in the data active means inhibition above about 40%
Mcl1-Noxa inh: Mcl-1/Noxa interaction inhibition. Q07820. TR-FRET Mcl-1/Noxa peptide binding, 2 h. inhibition, % at 21.7 µM. 1.5% of 220,000 active;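 active means compounds that cut the protein-peptide binding signal by more than 50% relative to plate controls in a single-dose test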;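 further: His-tagged Mcl-1 with rhodamine Noxa BH3 peptide and terbium anti-His antibody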
T cell HTS: modulates CD8 T cell binding to vesicles; 2C CD8+ T cell-vesicle binding, flow cytometry; stronger effect = lower value; response (vesicle binding), % at 7 µM; 0.068% of 330,000 active; AID 2052;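 active means response, share of CD8 T cells binding vesicles, and their 90th percentile fluorescence all below set limits, cut at about 80% in these data, passing the limit was not always enough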;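 further: values below 100% mean blocked vesicle binding to the CD8+ T cells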
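Assay system – 2C mouse CD8+ T cells · Also added – QL9-loaded Drosophila micro-vesicles · Timing – Cell–vesicle co-incubation 1.5 h at 37 °C, staining 20 min on ice · Signal – flow cytometry of vesicle-bound cells · Measure – percent CD8+ FL2 mean versus row control · Controls – Peptide-free naked vesicles (low) and QL9 vesicles with 0.7% DMSO vehicle (high)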
Mcl1-Bid inh: disrupts binding of human Mcl-1 to Bid peptide | AID 1021 | 0.97% of 220,000 active | inhibition, % at 21.7 µM | TR-FRET Mcl-1/Bid-Dy647 peptide binding, 1536-well;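 active means compounds that cut the binding signal by more than half at the single screening dose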;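 further: His-tagged Mcl-1 with europium anti-His antibody binding Bid BH3 peptide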
MCL1-BIM inh: MCL1-BIM-BH3 interaction inhibition (human); 0.68% of 320,000 active; AID 2057; GST-MCL1 / FITC-Bim-BH3 fluorescence polarization; inhibition, % at 10.9 µM;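 active means inhibition above the mean inhibition of all tested compounds plus 3 SD, set per campaign, cut at about 40% in these data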;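 further: higher means more loss of mP so more displacement of Bim peptide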
DSG3 Ab inh: human desmoglein-3 autoantibody binding inhibition; P32926; DSG3-coupled beads, scFv-anti-DSG3-GFP binding, flow cytometry; stronger effect = lower value; binding (percent of control), % at 10 µM; 0.48% of 310,000 active; AID 588358;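 active means binding more than 3 SD below its plate's average and above zero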;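 further: hits lower antibody fragment binding to DSG3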
Target sequence (P32926 whole entry, looked up, the tested form may be a part): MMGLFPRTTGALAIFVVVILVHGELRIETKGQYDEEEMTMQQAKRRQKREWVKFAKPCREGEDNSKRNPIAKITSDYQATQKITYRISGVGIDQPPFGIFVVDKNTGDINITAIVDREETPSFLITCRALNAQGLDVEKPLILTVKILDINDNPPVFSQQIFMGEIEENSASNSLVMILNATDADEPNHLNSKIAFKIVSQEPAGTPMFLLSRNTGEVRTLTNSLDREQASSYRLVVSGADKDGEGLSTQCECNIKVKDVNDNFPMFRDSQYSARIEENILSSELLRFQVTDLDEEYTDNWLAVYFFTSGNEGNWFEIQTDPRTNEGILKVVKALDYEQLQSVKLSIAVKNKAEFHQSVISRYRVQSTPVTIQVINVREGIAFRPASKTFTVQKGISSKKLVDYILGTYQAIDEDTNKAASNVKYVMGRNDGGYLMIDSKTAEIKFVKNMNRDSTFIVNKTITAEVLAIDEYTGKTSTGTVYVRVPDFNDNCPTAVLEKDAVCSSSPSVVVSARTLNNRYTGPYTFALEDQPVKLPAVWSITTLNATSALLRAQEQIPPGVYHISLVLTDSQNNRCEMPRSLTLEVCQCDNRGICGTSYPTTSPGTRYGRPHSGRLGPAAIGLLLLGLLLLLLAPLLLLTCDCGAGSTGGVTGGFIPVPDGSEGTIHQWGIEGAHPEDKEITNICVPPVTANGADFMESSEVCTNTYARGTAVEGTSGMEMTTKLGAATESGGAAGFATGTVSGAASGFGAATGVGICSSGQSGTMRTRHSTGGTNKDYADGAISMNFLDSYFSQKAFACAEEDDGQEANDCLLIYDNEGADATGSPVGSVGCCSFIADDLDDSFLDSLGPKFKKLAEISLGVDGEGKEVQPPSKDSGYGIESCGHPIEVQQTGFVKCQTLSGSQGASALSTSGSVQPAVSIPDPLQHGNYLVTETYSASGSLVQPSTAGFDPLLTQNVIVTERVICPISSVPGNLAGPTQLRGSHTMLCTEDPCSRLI
Numbers stand for hits; - = inactive; . = not tested or not shown.

SMILES	Mcl-1 Bim block	Mcl1-Noxa inh	T cell HTS	Mcl1-Bid inh	MCL1-BIM inh	DSG3 Ab inh
O=C(Oc1ccc2c(c1)OCO2)c1cc2c(s1)CCC2	-	57	-	-	-	-
Cc1cc2cc(CNS(=O)(=O)c3ccccc3)ccc2n1C	-	-	-	-	46.5	-
Cn1c(O)c(N=NC(=O)CNC(=O)c2ccccc2)c2cc(Br)ccc21	.	.	-	.	-	.
CCN(CC)c1ccc(NC(=O)COC(=O)CCC(=O)c2ccc(F)cc2)cc1	-	70	-	-	-	-
Clc1ccc(C=Cc2ccccn2)c(Cl)c1	.	.	.	.	.	-
O=C(c1ccc2ccccc2c1)N1CCN(c2ccc(O)cc2)CC1	-	53	-	-	-	-
COc1ccc(S(=O)(=O)N(C)C[C@H]2Oc3ccc(NC(=O)Cc4cn(C)c5ccccc45)cc3C(=O)N([C@@H](C)CO)C[C@@H]2C)cc1	.	.	-	.	.	-
CCCOc1ccc(Cl)cc1/C=C1/C(=O)ON=C1C	.	.	-	.	-	-
COc1ccccc1C(=O)n1nc(-c2ccco2)nc1SC	-	-	28	-	-	-
CCn1nc(C(=O)NCCc2ccc3c(c2)OCCO3)c2ccccc2c1=O	.	.	47	.	.	-
Cc1onc(-c2ccccc2Cl)c1C(=O)N1CCN(S(=O)(=O)c2ccc(F)c(F)c2)CC1	.	.	-	.	-	-
O=[N+]([O-])c1ccc(-c2nn(-c3ccccc3)cc2/C=N/n2c(-c3ccncc3)n[nH]c2=S)cc1	.	52	-	-	-	-
COc1ccccc1COCC(O)CNCC1(N2CCCCC2)CCCCC1 (stereo not given)	-	-	-	62	-	-
Cc1ccc(OCC(O)Cn2c(N3CCCCC3)nc3c2c(=O)[nH]c(=O)n3C)cc1C (stereo not given)	.	.	-	.	-	-
Cc1cc(NC(=O)CSc2nnc(C)n2C)no1	.	.	-	.	-	-
Cc1cc(OC(C)C(=O)Nc2ccccc2C(=O)N2CCCC2)ccc1Cl (stereo not given)	.	.	-	.	-	-
COc1ccc2[nH]c3c4c(ccc3c2c1)C(=O)C=CC4=O	.	98	.	82	.	-
Cc1[nH]c(=O)c(C#N)c2c1COC(C)(C)C2	-	-	-	-	-	-
Cc1cc(C)n2nc(C(=O)Nc3ccc4c(c3)OCCO4)nc2n1	.	.	-	.	-	-
COc1ccc(C(=S)N2CCN(c3ccccc3Cl)CC2)cc1OC	.	-	-	-	-	-
CCN(CC)CCn1c2ccc(F)cc2c2nc(C)sc21	-	-	-	53	-	-
O=C(CSc1nc(Cc2ccccc2)nc2ccccc12)Nc1ccc2c(c1)OCCO2	-	-	-	58.5	-	-
CC(C)CC1NC(=O)c2cc3ccccc3cc2-n2c1nc1cc(Cl)ccc1c2=O (stereo not given)	.	.	.	.	.	-
CCOC(=O)c1ccccc1NC(=O)COC(=O)C(CCSC)NC(=O)COc1ccccc1 (stereo not given)	.	.	-	.	-	-
CCN(CC)CCNC(=O)c1ccc(NC(=O)c2ccc(C(=O)c3ccccc3)cc2)cc1	.	.	75.6	.	-	-
SMILES	Mcl-1 Bim block	Mcl1-Noxa inh	T cell HTS	Mcl1-Bid inh	MCL1-BIM inh	DSG3 Ab inh
CCN1C(=O)/C(=C\c2cn(-c3ccccc3)nc2-c2cccnc2)SC1=S	-	-	.	56	.	-
O=C(Nc1ccc(S(=O)(=O)NCc2ccco2)cc1)c1ccncc1	-	-	-	-	-	-
CCn1c(C)cc(C=C2C(=O)c3ccccc3C2=O)c1C	-	-	.	-	.	-
O=C(Cc1csc(Nc2nc(=S)[nH]c3ccccc23)n1)NCc1ccc(Cl)cc1	-	-	-	56	-	-
CC(=O)c1c(C)[nH]c(C(=O)Nc2ccc(F)c(F)c2F)c1C	.	.	-	.	-	.
COc1ccc(NC(=O)Cn2nnc(-c3ccccc3NC(=O)c3ccco3)n2)cc1	-	-	-	66	-	-
COCCn1c(-c2ccc(F)cc2)nc2oc3cc(OC)ccc3c(=O)c2c1=O	.	-	-	-	-	.
CCSc1nnc(NC(=O)C(Cc2ccccc2)n2cccc2)s1 (stereo not given)	-	-	-	64.5	-	-
O=C(c1cc2c(s1)CCCC2)N1CCN(Cc2ccc3c(c2)OCO3)CC1	-	-	-	-	-	-
CCOC(=O)c1c(CSc2ccc(C)cc2)n(C)c2cc(Br)c(O)c(CN(C)C)c12	-	86	-	-	-	-
CCOc1ccccc1CN1CCNC(=O)C1CC(=O)N(C)Cc1cnccn1 (stereo not given)	.	.	-	.	-	-
Cc1ccccc1NC(=S)NCc1ccc2c(c1)cc(C)n2C	-	-	-	-	-	66
COc1ccc(CN2CCCC(C(=O)N3CCCC3)C2)c(OC)c1 (stereo not given)	.	.	-	.	-	-
O=C1ON=C(c2ccccc2)/C1=C/c1ccc(-c2ccccc2[N+](=O)[O-])o1	-	67	-	-	-	-
COc1ccc(-c2nn(CCC(=O)O)cc2CCC(=O)O)cc1	-	.	-	-	-	-
COc1ccc(CNC(=O)Cc2csc(Nc3nc(=S)[nH]c4ccccc34)n2)cc1	-	-	-	-	-	-
COC(=O)c1c(-c2cccnc2)csc1NC(=O)c1cc(C)on1	-	58	.	-	-	-
O=C(O)c1cccc(-c2noc(-c3cccc(Cl)c3)n2)c1	.	.	-	.	-	-
O=[N+]([O-])c1ccc(O)c2cccnc12	-	-	-	-	47.8	-
OCCNCCCOc1ccc(Cl)cc1Br	-	-	-	-	-	-
OC(CNCC(c1ccco1)N1CCCCC1)c1ccccc1 (stereo not given)	-	-	-	63	-	.
Cc1nccn1CC(O)COc1ccccc1 (stereo not given)	-	-	-	-	-	-
CC1=NN(c2ccc(C)cc2)C(=O)/C1=C\c1ccc(Br)s1	92.0	-	-	-	-	-
Nc1c2c(nc3ccc(Br)cc13)N(Cc1ccccc1)CC2	-	84	-	-	-	-
CCCCCCOC(=O)C(C#N)c1nc2ccccc2nc1N1CCN(C)CC1 (stereo not given)	-	52.6	-	-	-	-
SMILES	Mcl-1 Bim block	Mcl1-Noxa inh	T cell HTS	Mcl1-Bid inh	MCL1-BIM inh	DSG3 Ab inh
Cc1ccc(-n2c(C)nc3oc4ccccc4c(=O)c3c2=O)cc1	-	65.2	-	-	-	-
CC1Cc2cc(/C=C3/SC(=S)NC3=O)ccc2O1 (stereo not given)	.	-	-	-	-	-
c1ccc(CN2CCN(C(c3ccccc3)c3ccccc3)CC2)cc1	.	.	-	.	-	-
COc1cc(CNc2ccc(N3CCCC3)cc2)cc(Cl)c1OC	-	72	-	-	-	-
Cc1ccc(S(=O)(=O)/N=C(/Nc2c(C)cccc2C)c2ccccc2)cc1	.	.	-	.	.	-
C[C@@H]1CN([C@@H](C)CO)S(=O)(=O)c2ccc(Br)cc2O[C@@H]1CN(C)S(=O)(=O)c1cn(C)cn1	.	.	.	.	.	-
Cc1ccccc1C(=O)N=c1c(C#N)cc2c(=O)n3cccc(C)c3nc2n1Cc1ccco1	-	-	-	-	-	.
CC(=O)Nc1ccc(S(=O)(=O)N[C@@H](C)C(=O)OCC(=O)Nc2ccc3c(c2)OCCO3)cc1	.	.	.	.	.	-
Cc1ccc(O)c(NC2=C(Cl)C(=O)N(Cc3ccccc3)C2=O)c1	-	88	.	56	.	-
CCOC(=O)c1ccccc1NC(=O)COC(=O)CCC1CCCC1	.	.	-	.	-	-

Screening results deposited in PubChem BioAssay by several laboratories.
